Read-outs that look alike come from different tables or passages of the source.
Columns and labels:
zebrafish = conditions: cited from earlier work
ES-D3 embryoid bodies [1] = test: Embryoid body; format: cell-based, murine; conditions: Mus musculus, read-out: EB area (EC50); day 7
How it was run: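 Differentiation run without LIF. Hanging drops kept 3 days, then EBs moved to exposure medium for 2 days, then placed singly in 24-well plates with exposure medium. On differentiation day 7, each EB was imaged by bright field at 4x and its border traced to give area. Mean area of 24 EBs per condition was used. EC50 taken from an exponential concentration-response fit with 90% BMCL-BMCU.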

rats = conditions: cited from earlier work
ES-D3 cells = test: Cell viability assay; format: cell-based, murine; conditions: Mus musculus, 120 h, read-out: Viability (IC50)
How it was run: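 ES-D3 cells plated at 500/well in LIF-containing medium and settled 2 h at 37 °C, 5% CO2. Exposed in six replicates to test compound, 0.25% DMSO vehicle, or penicillin G and 5-fluorouracil controls. Medium renewed at the same final concentrations after 3 days, then 2 more days. CellTiter-Blue added for 2 h; fluorescence read at 544/590 nm and expressed as % of DMSO. n = 3 experiments. IC50 taken from an exponential concentration-response fit with 90% BMCL-BMCU.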

ES-D3 embryoid bodies [2] = test: Total protein measurements of EBs; format: cell-based, murine; conditions: Mus musculus, 168 h, read-out: Protein level (EC50); day 7
How it was run: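 Differentiation run without LIF. Hanging drops kept 3 days, then exposure to test compound during EB culture. On differentiation day 7, 24 EBs per condition were pooled, dissociated at 37 °C for 3 min, washed in PBS and permeabilised in 1% Triton X-100 for 5 min. Protein measured by Micro BCA in triplicate. EC50 taken from an exponential concentration-response fit with 90% BMCL-BMCU.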

rabbits = conditions: cited from earlier work
ES-D3 embryoid bodies [3] = test: Gene expression analysis; format: cell-based, murine; conditions: after 24 h exposure, day 4
How it was run: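 EBs differentiated to day 4 with 24 h exposure to test compound or 0.25% DMSO. 7–8 EB samples from two independent experiments. RNA isolated with a DNase step; quality accepted at 260/280 of 1.9–2.2 and RIN >8.2. TaqMan real-time PCR: 95 °C for 20 s, then 40 cycles of 95 °C 3 s and 60 °C 30 s. Values by ΔΔCt against mean Hprt1/Gusb/Polr2a. One-way ANOVA with Sidak test (p < 0.05) versus control.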

Row | SMILES | Cardiac-related developmental defects (zebrafish; zebrafish) | EC50 (ES-D3 embryoid bodies [1]) [µM] | Degenerated neurons in the cerebellum of the offspring (rats; exposure of pregnant rats) | Numbers of Purkinje cells in the offspring (rats; exposure of pregnant rats) | Psychobiological development (rats; neonatal rats, dams exposed to 1 mg/kg per os) | Acetylcholine esterase (AChE) (rats; neonatal rats) | Muscarinic receptors (rats; neonatal rats) | Malformations (rats; rats, maternally toxic doses of 25 mg/kg per day) | IC50 (ES-D3 cells) [µM] | EC50 (ES-D3 embryoid bodies [2]) [µM] | Fetotoxicity and teratogenicity (rabbits) | Cardiac-related developmental defects (zebrafish; zebrafish model) | Cardiac effects (zebrafish; zebrafish) | Fetotoxicity and teratogenicity (rats; rats) | Myh6 gene expression (late cardiomyocyte differentiation marker) (ES-D3 embryoid bodies [3])
1 | CCOP(=S)(OCC)Oc1nc(Cl)c(Cl)cc1Cl [Chlorpyrifos] | pericardial oedema | 139 | increased degenerated neurons | reduced numbers of Purkinje cells | delay in psychobiological development | reductions | dose-dependent decrease | multiple malformations | 85.7 | 92 |  |  |  |  | 
2 | CCOC(=O)CC(SP(=S)(OC)OC)C(=O)OCC (stereo not shown) [Malathion, malathion] | bradycardia and a reduced heart rate | 72 |  |  |  |  |  |  | 49.4 | 80.2 | neither fetotoxic nor teratogenic |  |  |  | 
3 | O=P(Oc1ccccc1)(Oc1ccccc1)Oc1ccccc1 [Triphenyl phosphate, triphenyl phosphate] |  | 120 |  |  |  |  |  |  | 61.4 | 108 |  | impaired cardiac looping and function | impairments in cardiac looping and function defects | neither fetotoxic nor teratogenic | not expressed yet
